IDE cell activ – activators of human insulin-degrading enzyme in cells | P14735 | HEK cells, FAbeta-B cleavage, fluorescence polarization; 0% vehicle, 100% cell-free pure enzyme wells | activation, % at 5.96 µM | 340,000 tested, 0.073% active | AID 493087;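 active = activation above the mean of all tested compounds plus 3 SD, set per screening campaign, cut at about 17% in these data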
TPT1 inhibitor – inhibitors of Candida albicans tRNA 2'-phosphotransferase TPT1; 300,000 tested, 0.81% active; recombinant caTPT1, FP RNA substrate dephosphorylation; inhibition, % at 5 µM; AID 1962;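 active = inhibition above the mean of all tested compounds plus 3 SD, set per screening campaign, cut at about 24% in these data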;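 also: plate controls were DMSO alone for no effect and ferristatin control at 100 nM for full effect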
IDE inh – cellular human IDE inhibition | P14735 | HEK cells, FAbetaB cleavage, fluorescence polarization | AID 434962 | inhibition, % at 5.59 µM | 320,000 tested, 0.41% active;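 active = percent inhibition above the average of all tested compounds plus 3 SD, set per screening campaign, cut at about 16% in these data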;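 also: IDE supplied by intact live HEK cells; FP after avidin binding of uncleaved biotin substrate so inhibition keeps polarization high; 0% = DMSO wells and 100% = 60 µM reference IDE inhibitor Ii1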
Rpn11 block – blocks the human proteasome subunit Rpn11. 360,000 tested, 0.59% active. human 26S proteasome, Ub4-pepOG fluorescence polarization; 20S core pre-blocked with epoxomicin. O00487. inhibition, % at 20 µM;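 active = inhibition at 20 µM, scaled to each plate's controls, above about 33%, limit read from the data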
HNF4A DNA FP – change in binding of human HNF4 alpha to DNA | P41235 | HNF4a-FITC DNA binding, fluorescence polarization, 1 h | activity change, % at 10 µM | 360,000 tested, 0.3% active | AID 1224865; in the data active = activity change above about 30%, passing the limit was not always enough
CSN deneddyl inh – inhibitors of human CSN-mediated cullin deneddylation; Q92905; Purified CSN, SCF-Nedd8-OG deneddylation, fluorescence polarization; inhibition, % at 12.5 µM; 360,000 tested, 0.38% active;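 active = pattern-corrected inhibition above about 35%, with an unprinted fluorescence ratio check between 0.5 and 1.5, limit read from the data, passing the limit was not always enough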;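 also: 0% = enzyme with substrate and 100% = substrate without enzyme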
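Assay system: purified human Csn5 enzyme expressed in HEK293T cells; measure: % inhibition; also added: SCFSkp2-Nedd8OG substrate at 10 nM final; technique: fluorescence polarization; times: reaction 90 min, room temperature; medium: Tris buffer pH 7.5, NaCl, DTT, Tween-20, trehalose, ovalbumin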
caTPT1 confirm – confirmation of Candida albicans TPT1 inhibitors; shares compounds with TPT1 inhibitor; recombinant caTPT1, fluorescence polarization, RNase T1 coupled; 2,400 tested, 74% active; inhibition, % at 5 µM;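 active = inhibition above the primary screen limit, the mean inhibition of all tested compounds plus 3 SD, cut at about 25% in these data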
RNase T1 counter – RNase T1 inhibition in TPT1 counter-screen. shares compounds with TPT1 inhibitor. RNase T1 cleavage, fluorescence polarization, 1536-well. inhibition, % at 5 µM. 2,400 tested, 83% active. AID 2153;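 active = inhibition above the solvent-only control well mean plus 3 SD, limit set per screening run, cut at about 23% in these data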;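 also: plate controls were DMSO wells with enzyme for no effect and wells without RNase T1 for full effect; inhibitors block cleavage so intact labeled substrate keeps polarization high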
Target sequence (P00651 whole entry, looked up): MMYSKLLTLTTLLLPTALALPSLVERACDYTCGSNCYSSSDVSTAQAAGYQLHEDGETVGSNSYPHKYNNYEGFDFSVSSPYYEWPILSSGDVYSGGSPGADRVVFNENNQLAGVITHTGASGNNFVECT
IDE cell inh cf – cellular human IDE inhibition, confirmation. shares compounds with IDE inh. HEK cells, FAbetaB cleavage, fluorescence polarization. inhibition, % at 5.59 µM. 1,200 tested, 51% active. AID 435028;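 active = mean inhibition across triplicate wells above the cutoff set by the earlier primary insulin-degrading enzyme screen, cut at about 16% in these data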;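 also: 0% = DMSO wells and 100% = 60 µM reference IDE inhibitor Ii1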
HEK293 tox – kills HEK cells in IDE inhibitor counter-screen; shares compounds with IDE inh; HEK293 cytotoxicity, ATP luminescence; inhibition, % at 5.59 µM; 1,200 tested, 28% active; AID 449730; in the data active = inhibition above about 22%;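 also: 0% = vehicle wells and 100% = reference cytotoxic drug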
Rpn11 confirm – confirmation of human proteasome Rpn11 inhibitors; shares compounds with Rpn11 block; purified human 26S proteasome, Ub4-pepOG fluorescence polarization; proteasome pretreated with epoxomicin; inhibition, % at 20 µM; 1,900 tested, 29% active
MMP-2 counter – MMP-2 (human) inhibition counter-screen; shares compounds with Rpn11 block; 1,900 tested, 4% active; AID 602330; inhibition, % at 20 µM; recombinant MMP-2, FRET peptide cleavage fluorescence;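 also: human MMP-2 activated beforehand with APMA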
Thrombin FP – thrombin (bovine) inhibition counter-screen | AID 602333 | inhibition, % at 20 µM | 1,900 tested, 13% active | shares compounds with Rpn11 block | bovine thrombin cleavage of Ub4-pepOG, fluorescence polarization;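 active = mean inhibition at least 40% at 20 µM, or signal 3 deviations below plate average, so some actives read negative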;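 also: plate controls were thrombin with DMSO for no effect and buffer wells lacking thrombin for full effect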
Target sequence (P00735 whole entry, looked up): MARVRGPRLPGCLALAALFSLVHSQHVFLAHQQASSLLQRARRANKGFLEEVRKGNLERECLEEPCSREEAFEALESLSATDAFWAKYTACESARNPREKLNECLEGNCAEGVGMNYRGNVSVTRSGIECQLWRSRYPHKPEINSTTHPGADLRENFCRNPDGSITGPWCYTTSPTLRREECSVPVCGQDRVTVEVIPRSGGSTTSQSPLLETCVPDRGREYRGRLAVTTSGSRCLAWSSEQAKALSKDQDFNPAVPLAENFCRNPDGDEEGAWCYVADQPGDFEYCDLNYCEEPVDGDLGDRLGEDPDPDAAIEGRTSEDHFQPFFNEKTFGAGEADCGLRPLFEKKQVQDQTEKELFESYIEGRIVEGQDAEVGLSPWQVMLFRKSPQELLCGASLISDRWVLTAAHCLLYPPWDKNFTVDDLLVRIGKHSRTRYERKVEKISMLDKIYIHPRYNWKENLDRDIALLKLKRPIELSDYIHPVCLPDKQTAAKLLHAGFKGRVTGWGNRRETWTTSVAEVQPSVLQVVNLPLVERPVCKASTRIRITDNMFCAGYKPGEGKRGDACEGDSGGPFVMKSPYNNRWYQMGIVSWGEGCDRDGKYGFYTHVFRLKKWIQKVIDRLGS
* marks the source's active call; other numbers are inactive results; nt = no result shown. Sampled rows, rich in hits. Any-hit rate of the full collection: about 1.7%. Rule as the data show it, unless noted: active = inhibition above about 40%; inactive = the rest.

SMILES	IDE cell activ	TPT1 inhibitor	IDE inh	Rpn11 block	HNF4A DNA FP	CSN deneddyl inh	caTPT1 confirm	RNase T1 counter	Rpn11 confirm	MMP-2 counter	Thrombin FP	others
O=C(N/N=C/c1c(O)ccc2ccccc12)c1[nH]ncc1Br	-21	32*	13	80*	23	29	64*	63*	67*	-19	23
CC1(C)CC=CC(COC(=O)c2ccccc2C(=O)O)C1 (stereo not given)	2	nt	nt	-3	2	-3	nt	nt	nt	nt	nt
CCN1CCN(S(=O)(=O)c2ccc(C(=O)Nc3sc4c(c3C(N)=O)CCN(CC)C4)cc2)CC1	-2	96*	1	59*	28	16	115*	118*	2	-52	-2
COC1OC2COC(c3ccccc3)OC2C(O)C1NC(=O)c1ccccc1 (stereo not given)	7	nt	nt	10	1	-4	nt	nt	nt	nt	nt
CCn1cc(C(=O)O)c(=O)c2cc(F)c(N3CCN(S(=O)(=O)c4ccc(Br)cc4)CC3)cc21	nt	1	-2	nt	nt	nt	nt	nt	nt	nt	nt
O=C(O)COCC(=O)N1CCCN(c2ccc(C(F)(F)F)cn2)CC1	5	nt	nt	5	5	-4	nt	nt	nt	nt	nt
COCc1cccc(-c2csc(C(C)(O)c3cccc(OC)c3)n2)c1 (stereo not given)	nt	nt	nt	-8	1	-7	nt	nt	nt	nt	nt
COc1cc(/C=C/C(=O)C2C(=O)C=C(C)OC2=O)cc(OC)c1O (stereo not given)	-12	37*	24*	10	-4	0	18	28*	nt	nt	nt	IDE cell inh cf=35*;HEK293 tox=13
CCOC(=O)c1c(NC(=O)COC(=O)c2ccc(O)cc2)sc(C(=O)N(C)C)c1C	0	-1	0	9	2	-4	nt	nt	nt	nt	nt
COc1cc(/C=N/NC(=O)Cc2ccc(Br)cc2)cc(OC)c1O	-4	-2	-2	-3	-1	-4	nt	nt	nt	nt	nt
Cc1cc2nc(NC(=O)C3(C)CCCN(C(C)C)C3)[nH]c2cc1C (stereo not given)	nt	nt	nt	-5	-2	3	nt	nt	nt	nt	nt
Cc1nnc(SCc2nc3ccccc3s2)n1-c1ccccc1	-1	15	2	20	13	5	nt	nt	nt	nt	nt
O=C(O)CN1C(=O)/C(=C\c2cn(CC(=O)N3CCOCC3)c3ccccc23)SC1=S	-108	181*	67*	nt	194	154	150*	144*	nt	nt	nt	IDE cell inh cf=114*;HEK293 tox=9
Cc1cc2nc(/C(C#N)=C\c3ccc(-c4ccccc4C(=O)O)o3)[nH]c2cc1C	-124	138*	31*	nt	148	118	145*	136*	nt	nt	nt	IDE cell inh cf=134*;HEK293 tox=8
Cc1sc2nc(CSC(C)C(=O)Nc3ccc(C#N)cc3)[nH]c(=O)c2c1C (stereo not given)	-3	29*	1	46*	20	7	38*	49*	32	-11	29
O=C(O)COc1ccccc1/C=C1\SC(=S)N(NC(=O)c2ccccc2O)C1=O	-7	31*	5	41*	8	16	31*	40*	58*	-9	54*
Cc1cccc(C)c1NC(=O)C1(C)CSCC(=O)N1CCc1ccccc1 (stereo not given)	nt	nt	nt	nt	0	0	nt	nt	nt	nt	nt
CN1/C(=C/C=C(/C#N)C(N)=O)C(C)(C)c2ccccc21	-3	87*	3	43*	36*	18	68*	82*	35	-35	27
COCCN1C(=O)/C(=C/c2ccc(N3CCCC3)cc2C)SC1=S	-25	115*	49*	nt	120	31	99*	100*	nt	nt	nt	IDE cell inh cf=57*;HEK293 tox=15
CCOC(=O)c1c(C)[nH]c(C(=O)OCC(=O)N(CC)c2c(N)n(Cc3ccccc3)c(=O)[nH]c2=O)c1C	0	nt	nt	8	4	2	nt	nt	nt	nt	nt
O=C(NCCc1ccccc1)Nc1nnc([C@@H]2C[C@H](O)[C@@H](CO)O2)s1	nt	nt	nt	-3	-2	-5	nt	nt	nt	nt	nt
CCCCNC(=O)C1(C)CCN1C(=O)c1ccc2sccc2c1 (stereo not given)	nt	nt	nt	-5	-1	7	nt	nt	nt	nt	nt
O=C(Cc1ccccc1F)Nc1nc(-c2ccc(F)c(F)c2)cs1	-2	-2	-4	5	0	4	nt	nt	nt	nt	nt
Cc1cc(O)c(C(C)C)cc1N=Nc1ccccc1C(=O)O	0	26*	6	41*	19	7	31*	48*	23	-20	27
O=C(N/N=C/c1sc(N2CCOCC2)nc1-c1ccccc1)c1cccc(S(=O)(=O)N2CCCC2)c1	6	35*	-1	71*	43*	25	34*	43*	94*	12	69*
SMILES	IDE cell activ	TPT1 inhibitor	IDE inh	Rpn11 block	HNF4A DNA FP	CSN deneddyl inh	caTPT1 confirm	RNase T1 counter	Rpn11 confirm	MMP-2 counter	Thrombin FP	others
Cc1ccc(S(=O)(=O)Nc2cc(C)cn(Cc3ccc(F)cc3)c2=O)cc1	-2	24*	4	60*	18	18	36*	47*	33	-19	59*
COc1cccc(NC2=Nc3cccc4cccc2c34)c1	8	25*	-11	45*	19	5	35*	44*	44*	-26	21
CCCSc1nnc(NC(=O)c2sc3nc(-c4cccs4)ccc3c2N)s1	-18	66*	3	76*	33	9	23	28*	61*	-32	14
C(=N\NC1=Nc2cccc3cccc1c23)/c1cccnc1	-17	26*	23*	70*	40*	30	41*	56*	40*	-57	23	IDE cell inh cf=15;HEK293 tox=9
O=C1NC[C@@H](CCCCN2C[C@H](Cc3ccc(O)cc3)N(CCC3CCCCC3)C(=O)C2=O)N(CCc2ccc(O)cc2)C1=O	nt	nt	nt	nt	-3	0	nt	nt	nt	nt	nt
CC(/C=C1\SC(=S)N(CCC(=O)Nc2cccc(C(=O)O)c2)C1=O)=C\c1ccccc1	0	25*	0	40*	7	16	43*	56*	122*	-6	28

Screens as filed in PubChem BioAssay.
